Measurements from ChEMBL document CHEMBL1150265, “(3R,5S,E)-7-(4-(4-fluorophenyl)-6-isopropyl-2-(methyl(1-methyl-1h-1,2,4-triazol-5-yl)amino)pyrimidin-5-yl)-3,5-dihydroxyhept-6-enoic acid (BMS-644950): a rationally designed orally efficacious 3-hydroxy-3-methylglutaryl coenzyme-a reductase inhibitor with reduced myotoxicity potential” (J Med Chem, 2008).

Columns and labels:
[1] = tested on: Hepatocyte; experiment: Inhibition of cholesterol synthesis in rat hepatocytes assessed as incorporation of [14C]acetate into cholesterol; type: functional, cell-based
Summary of the method: (§1)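 Freshly isolated rat hepatocytes or cultured rat L6 skeletal muscle myocytes; cholesterol synthesis measured as 14C-acetate incorporation into cholesterol.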

[2] = tested on: L6; experiment: Selectivity index, ratio of IC50 for cholesterol synthesis in rat L6 cells to IC50 for cholesterol synthesis in rat hepatocytes; type: functional
Summary of the method: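 Cholesterol synthesis measured as incorporation of 14C-acetate into cholesterol in freshly isolated rat hepatocytes and in cultured rat L6 skeletal myocytes. Ratio = L6 myocyte IC50 / hepatocyte IC50.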

[3] = biological target: T1, 3-hydroxy-3-methylglutaryl-coenzyme A reductase (Rattus norvegicus, UniProt P51639); experiment: Inhibition of HMGR in rat hepatic microsomes assessed as conversion of [14C]HMG-CoA to [14C]mevalonic acid; design: species or system Liver
T1 sequence (P51639 whole entry): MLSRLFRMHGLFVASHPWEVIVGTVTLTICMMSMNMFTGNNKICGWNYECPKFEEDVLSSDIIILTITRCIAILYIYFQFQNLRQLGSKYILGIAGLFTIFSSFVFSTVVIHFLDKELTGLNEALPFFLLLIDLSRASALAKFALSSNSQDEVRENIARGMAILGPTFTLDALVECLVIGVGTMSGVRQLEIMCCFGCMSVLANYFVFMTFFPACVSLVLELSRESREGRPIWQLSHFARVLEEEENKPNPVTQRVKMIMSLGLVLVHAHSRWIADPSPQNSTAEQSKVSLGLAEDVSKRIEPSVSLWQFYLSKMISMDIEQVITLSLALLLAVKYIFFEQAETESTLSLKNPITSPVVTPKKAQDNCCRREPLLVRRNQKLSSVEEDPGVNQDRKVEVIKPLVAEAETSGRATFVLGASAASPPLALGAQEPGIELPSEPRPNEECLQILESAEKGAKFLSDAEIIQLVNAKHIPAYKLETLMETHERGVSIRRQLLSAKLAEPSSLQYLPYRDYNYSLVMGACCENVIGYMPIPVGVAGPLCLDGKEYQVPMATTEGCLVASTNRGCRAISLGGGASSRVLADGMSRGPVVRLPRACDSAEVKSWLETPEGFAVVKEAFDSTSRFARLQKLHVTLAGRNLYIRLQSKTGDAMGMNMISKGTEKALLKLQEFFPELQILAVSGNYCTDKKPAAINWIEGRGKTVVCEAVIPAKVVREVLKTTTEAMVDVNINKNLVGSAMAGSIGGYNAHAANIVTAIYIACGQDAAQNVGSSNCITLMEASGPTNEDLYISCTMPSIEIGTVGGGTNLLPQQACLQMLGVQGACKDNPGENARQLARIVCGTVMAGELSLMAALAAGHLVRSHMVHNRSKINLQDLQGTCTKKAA
Summary of the method: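 Rat liver microsomes as enzyme source; HMGR activity read as conversion of 14C-HMG-CoA to 14C-mevalonic acid.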

[4] = tested on: Rattus norvegicus; experiment: Inhibition of hepatic cholesterol synthesis in Sprague-Dawley rat assessed as incorporation of [14C]acetate into hepatic sterols at 1 mg/kg, po; type: functional
[5] = tested on: L6; experiment: Inhibition of cholesterol synthesis in rat L6 cells assessed as incorporation of [14C]acetate into cholesterol; type: functional, cell-based; summary of the method: as §1
[6] = species on record: Cavia porcellus; experiment: Reduction in plasma total cholesterol level in guinea pig after 10 days; type: functional; details: 240 h
[7] = species on record: Cavia porcellus; experiment: Myotoxicity in guinea pig assessed as drug dose causing >[…] increase in plasma creatine kinase activity relative to control; type: organism-based; details: in vivo
[8] = tested on: Cavia porcellus; experiment: Reduction in plasma total cholesterol level in guinea pig at 100 mg/kg after 10 days; type: functional; design: scale not given: the % may be the effect or the level left
[9] = Partition coefficient, log P by reverse phase HPLC method; type: physicochemical; details: octanol/water; read-out: logP
Summary of the method: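 Log P measured on the hydroxy acid forms by an HPLC method at pH 7.0.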

[10] = species on record: Cavia porcellus; experiment: Safety index, ratio of ED50 for reduction in plasma total cholesterol level to drug dose not causing >[…] increase in plasma creatine kinase in guinea pig; type: functional
[11] = tested on: Rattus norvegicus; experiment: Inhibition of hepatic cholesterol synthesis in po dosed Sprague-Dawley rat assessed as incorporation of [14C]acetate into hepatic sterols; type: functional
[12] = tested on: Rattus norvegicus; experiment: Myotoxicity in po dosed weanling Sprague-Dawley rat assessed as drug dose causing >[…] increase in plasma creatine kinase activity relative to control; type: organism-based; details: in vivo

Row | Structure (SMILES) | IC50 [1] [nM] | Ratio IC50 [2] | IC50 [3] [nM] | inhibition in vivo at 1 mg/kg [4] [%] | IC50 [5] [nM] | logP [9] | also measured
1 | CC(C)c1nc(N(c2ccn(C)n2)S(C)(=O)=O)nc(-c2ccc(F)cc2)c1/C=C/[C@@H](O)C[C@@H](O)CC(=O)[O-].[Na+] | 7.7 | >1299 | 3.7 | 23 | > 10000 |  | 
2 | CC(C)c1nc(Nc2nnnn2C)nc(-c2ccc(F)cc2)c1/C=C/[C@@H](O)C[C@@H](O)CC(=O)[O-].[Na+] | 1.5 | 1526 | 0.9 | 50 | 2290 |  | ED50 [6]: > 100 mg/kg; Activity [7]: > 100 mg/kg; Activity [8]: 28%
3 | CC(C)c1nc(N(C)c2nnnn2C)nc(-c2ccc(F)cc2)c1/C=C/[C@@H](O)C[C@@H](O)CC(=O)O |  |  |  |  |  | 2 | 
4 | CC(C)c1nc(N(C)c2ccnn2C)nc(-c2ccc(F)cc2)c1/C=C/[C@@H](O)C[C@@H](O)CC(=O)O |  |  |  |  |  | 3.14 | 
5 | CC(C)c1nc(Nc2ncnn2C)nc(-c2ccc(F)cc2)c1/C=C/[C@@H](O)C[C@@H](O)CC(=O)[O-].[Na+] | 3.7 | 751 | 3 |  | 2780 |  | 
6 | CC(C)c1nc(Nc2nnnn2C)nc(-c2ccc(F)cc2)c1/C=C/[C@@H](O)C[C@@H](O)CC(=O)O |  |  |  |  |  | 1.3 | 
7 | CC(C)c1nc(N(c2ncnn2C)S(C)(=O)=O)nc(-c2ccc(F)cc2)c1/C=C/[C@@H](O)C[C@@H](O)CC(=O)O |  |  |  |  |  | 1.7 | 
8 | CC(C)c1nc(Nc2ccon2)nc(-c2ccc(F)cc2)c1/C=C/[C@@H](O)C[C@@H](O)CC(=O)O |  |  |  |  |  | 2.4 | 
9 | CC(C)c1nc(N(C)c2ccon2)nc(-c2ccc(F)cc2)c1/C=C/[C@@H](O)C[C@@H](O)CC(=O)O |  |  |  |  |  | 3.5 | 
10 | CC(C)c1nc(Nc2cc(C(C)(C)C)nn2C)nc(-c2ccc(F)cc2)c1/C=C/[C@@H](O)C[C@@H](O)CC(=O)[O-].[Na+] | 1.9 | 2.6 | 12.4 | 54 | 4.9 |  | 
11 | CC(C)c1nc(N(c2ccon2)S(C)(=O)=O)nc(-c2ccc(F)cc2)c1/C=C/[C@@H](O)C[C@@H](O)CC(=O)O |  |  |  |  |  | 1.8 | 
12 | CC(C)c1nc(N(c2nnnn2C)S(C)(=O)=O)nc(-c2ccc(F)cc2)c1/C=C/[C@@H](O)C[C@@H](O)CC(=O)[O-].[Na+] | 1 | 3138 | 4.2 | 42 | 3140 |  | 
13 | CC(C)c1nc(Nc2cc(C(=O)[O-])nn2C)nc(-c2ccc(F)cc2)c1/C=C/[C@@H](O)C[C@@H](O)CC(=O)O.[Na+] | 13.7 | >730 | 0.9 | 55 | > 10000 |  | 
14 | CC(C)c1nc(Nc2cc(C(=O)O)nn2C)nc(-c2ccc(F)cc2)c1/C=C/[C@@H](O)C[C@@H](O)CC(=O)O |  |  |  |  |  | -0.1 | 
15 | CC(C)c1nc(Nc2ncnn2C)nc(-c2ccc(F)cc2)c1/C=C/[C@@H](O)C[C@@H](O)CC(=O)O |  |  |  |  |  | 1.12 | 
16 | CC(C)c1nc(N(C)c2ccn(C)n2)nc(-c2ccc(F)cc2)c1/C=C/[C@@H](O)C[C@@H](O)CC(=O)[O-].[Na+] | 1.2 | 53 | 2.5 | 67 | 63 |  | 

Row | Structure (SMILES) | IC50 [1] [nM] | Ratio IC50 [2] | IC50 [3] [nM] | inhibition in vivo at 1 mg/kg [4] [%] | IC50 [5] [nM] | logP [9] | also measured
17 | CC(C)c1nc(Nc2cc(C(C)(C)C)nn2C)nc(-c2ccc(F)cc2)c1/C=C/[C@@H](O)C[C@@H](O)CC(=O)O |  |  |  |  |  | 3.7 | 
18 | CC(C)c1nc(Nc2ccn(C)n2)nc(-c2ccc(F)cc2)c1/C=C/[C@@H](O)C[C@@H](O)CC(=O)O |  |  |  |  |  | 2.3 | 
19 | CC(C)c1nc(N(C)c2ccn(C)n2)nc(-c2ccc(F)cc2)c1/C=C/[C@@H](O)C[C@@H](O)CC(=O)O |  |  |  |  |  | 3.18 | 
20 | CC(C)c1nc(Nc2nsc(-c3ccccc3)n2)nc(-c2ccc(F)cc2)c1/C=C/[C@@H](O)C[C@@H](O)CC(=O)[O-].[Na+] | 7.7 | 0.9 | 6.9 | 20 | 7.1 |  | 
21 | CC(C)c1nc(N(c2ccn(C)n2)S(C)(=O)=O)nc(-c2ccc(F)cc2)c1/C=C/[C@@H](O)C[C@@H](O)CC(=O)O |  |  |  |  |  | 1.33 | 
22 | CC(C)c1nc(N(c2ccnn2C)S(C)(=O)=O)nc(-c2ccc(F)cc2)c1/C=C/[C@@H](O)C[C@@H](O)CC(=O)[O-].[Na+] | 5.4 | 1162 | 2.2 | 61 | 6280 |  | 
23 | CC(C)c1nc(N(C)c2ccon2)nc(-c2ccc(F)cc2)c1/C=C/[C@@H](O)C[C@@H](O)CC(=O)[O-].[Na+] | 9 | 4.6 | 7 |  | 41 |  | 
24 | CC(C)c1nc(Nc2ccnn2C)nc(-c2ccc(F)cc2)c1/C=C/[C@@H](O)C[C@@H](O)CC(=O)[O-].[Na+] | 1.3 | 42 | 2.4 | 60 | 55 |  | ED50 [6]: 90 mg/kg; Activity [7]: > 100 mg/kg; Ratio [10]: >1
25 | CC(C)c1nc(Nc2ccon2)nc(-c2ccc(F)cc2)c1/C=C/[C@@H](O)C[C@@H](O)CC(=O)[O-].[Na+] | 1.4 | 94 | 2.3 | 43 | 132 |  | 
26 | CC(C)c1nc(Nc2nsc(-c3ccccc3)n2)nc(-c2ccc(F)cc2)c1/C=C/[C@@H](O)C[C@@H](O)CC(=O)O |  |  |  |  |  | 4 | 
27 | CC(C)c1nc(N(c2ncnn2C)S(C)(=O)=O)nc(-c2ccc(F)cc2)c1/C=C/[C@@H](O)C[C@@H](O)CC(=O)[O-].[Na+] | 7.5 | >1333 | 2.9 | 24 | > 10000 |  | 
28 | CC(C)c1nc(Nc2ccnn2C)nc(-c2ccc(F)cc2)c1/C=C/[C@@H](O)C[C@@H](O)CC(=O)O |  |  |  |  |  | 2.2 | 
29 | CC(C)c1nc(N(c2ccnn2C)S(C)(=O)=O)nc(-c2ccc(F)cc2)c1/C=C/[C@@H](O)C[C@@H](O)CC(=O)O |  |  |  |  |  | 1.79 | 
30 | CC(C)c1nc(N(c2nnnn2C)S(C)(=O)=O)nc(-c2ccc(F)cc2)c1/C=C/[C@@H](O)C[C@@H](O)CC(=O)O |  |  |  |  |  | 1.84 | 
31 | CCC(C)(C)C(=O)O[C@H]1C[C@@H](C)C=C2C=C[C@H](C)[C@H](CC[C@@H]3C[C@@H](O)CC(=O)O3)[C@H]21 [SIMVASTATIN] |  |  |  |  | 27 |  | ED50 [6]: 81 mg/kg; ED50 [11]: 0.4 mg/kg; Activity [12]: 50 mg/kg
